# KCC2 mod – modulates chloride dependent transport by human KCC2; KCC2 cells, thallium flux FluoZin-2 fluorescence; B-score of Tl+ flux slope (higher = more flux/activation; lower = inhibition) at 10 µM; Q9H2X9; 2.2% of 190,000 active;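 active means thallium flux slope and its plate-corrected score both differing from the plate sample mean at a set confidence after two filtering rounds, in either direction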;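 further: slope of fluorescence scaled to starting intensity during 10 to 20 s after thallium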
# ROMK mod – human ROMK K+ channel modulation, primary screen; 2% of 130,000 active; P48048; B-score at 10 µM; Tet-inducible ROMK, thallium flux fluorescence; actives lie on both sides;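 active means signal ratio slope over the read window, or its plate-corrected B-score, at least 3 SD from the plate mean, either direction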;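 further: B-score of the F/F0 ratio slope over 7 to 12 s after thallium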
# PMI activator – activators of human phosphomannose isomerase. P34949. activation factor at 20 µM. purified human PMI, coupled resazurin fluorescence, 20 min; stronger effect = higher value; 1 = vehicle control, 0 substrate-free wells. 0.005% of 190,000 active;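 active means activation factor of 2 or more at 20 µM, relative to plate controls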
# ABCB1 inh – human ABCB1 inhibition, ABCG2 as counter-screen | P08183 | CCRF-Adr cells, JC-1 efflux, flow cytometry | inhibition, % at 6.6 µM | 0.067% of 190,000 active | AID 1326; in the data active means inhibition above about 40%;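 further: 0% = vehicle and 100% = reference inhibitor; higher value means more JC-1 retained so stronger ABCB1 efflux block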
# ABCG2 block – blocks JC-1 efflux by human ABCG2 transporter; 0.1% of 190,000 active; inhibition, % at 6.6 µM; IgMXP3 cells, flow cytometry;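 active means inhibition above 80%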;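 further: 0% = DMSO and 100% = nicardipine control wells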
# Target sequence (Q9UNQ0 whole entry, looked up): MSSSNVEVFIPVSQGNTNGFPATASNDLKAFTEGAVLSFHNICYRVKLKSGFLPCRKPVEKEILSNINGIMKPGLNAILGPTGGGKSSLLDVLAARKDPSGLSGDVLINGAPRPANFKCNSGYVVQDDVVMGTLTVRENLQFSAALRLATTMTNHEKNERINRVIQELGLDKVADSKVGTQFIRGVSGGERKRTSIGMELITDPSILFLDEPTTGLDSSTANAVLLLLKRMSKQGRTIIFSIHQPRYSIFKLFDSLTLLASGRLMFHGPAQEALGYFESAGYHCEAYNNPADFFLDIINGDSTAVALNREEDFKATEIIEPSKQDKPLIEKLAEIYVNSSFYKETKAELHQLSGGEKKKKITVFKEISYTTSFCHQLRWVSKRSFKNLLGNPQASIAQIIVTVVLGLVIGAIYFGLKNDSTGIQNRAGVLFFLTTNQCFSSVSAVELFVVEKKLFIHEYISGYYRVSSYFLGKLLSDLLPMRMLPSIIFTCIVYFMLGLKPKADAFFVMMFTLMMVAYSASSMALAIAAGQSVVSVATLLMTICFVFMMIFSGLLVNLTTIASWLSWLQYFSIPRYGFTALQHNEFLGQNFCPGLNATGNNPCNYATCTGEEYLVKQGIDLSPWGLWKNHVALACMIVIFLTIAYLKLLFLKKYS
#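 System: two drug-resistant human cell lines, ABCG2 and ABCB1; controls: nicardipine high and DMSO low controls; times: 10 min exposure at 25 °C with rotation, no wash; detection: flow cytometry of retained JC-1 fluorescence; read-out basis: percent efflux inhibition, scaled nicardipine 100% to DMSO 0%; doses: one concentration, 6.6 µM final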
# PMI act hi M6P – increases human PMI activity with near-saturating mannose 6-phosphate; activation factor at 20 µM; coupled PMI enzyme assay, resazurin fluorescence, 20 min; stronger effect = higher value; 1 = untreated enzyme, 0 = substrate-free blank; P34949; 0.34% of 190,000 active;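 active means activation factor of 2 or more at 20 µM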
#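 Test system: Human PMI in coupled enzyme assay | Input: 15 ng/mL PMI | Medium: HEPES-buffered pH 7.4 with magnesium and detergent | Compound: One concentration, 20 µM, in 1% DMSO | Incubation: Enzyme reaction with compound 20 min at room temperature | Detection: Diaphorase-driven resazurin-to-resorufin fluorescence, excitation 544, emission 590 nm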
# KCC2 sec1 – KCC2 (human) modulation, secondary assay. shares compounds with KCC2 mod. HEK293-KCC2, thallium flux, FluoZin2 fluorescence; stronger effect = higher value. normalised thallium flux (F/F0 slope) at 10 µM. 15% of 3,700 active. AID 1713;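 active means thallium flux slope above the same plate's solvent-only control mean plus 3 SD; inconclusive means the two replicate wells disagree; inactive means no significant difference from solvent-only control wells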
# KCC2 bumet counter – thallium flux persisting under bumetanide in KCC2 cells, counter-screen secondary assay. shares compounds with KCC2 mod. HEK293-KCC2 + bumetanide/ouabain, thallium flux FluoZin2; stronger effect = higher value. normalized thallium flux at 10 µM. 49% of 3,700 active. AID 1714;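 active means thallium entry rate above the same plate's blocked-transporter control wells by more than 3 SD; inconclusive means the two repeat wells disagree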;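 further: raw slope of fluorescence over initial fluorescence between 10 and 20 s after thallium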
# KCC2 secondary2 – confirmation of human KCC2 transport modulators. normalized thallium flux at 10 µM. HEK293-KCC2, thallium flux FluoZin2 fluorescence; actives lie on both sides; F/F0 rise rate, 10–20 s post-thallium. shares compounds with KCC2 mod. AID 1715. 23% of 3,700 active;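 active means thallium flux slope more than 3 SD above or below the plate's solvent-only control mean, mostly below; inconclusive means the two repeat wells disagreed; inactive means no significant shift from solvent-only controls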;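 further: raw slope with 0.1% DMSO as baseline and bumetanide as block control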
# HEK counter1 – parental HEK flux effect, counter-screen. shares compounds with KCC2 mod. HEK293 parental cells, thallium flux FluoZin2, ouabain; baseline-ratio fluorescence slope, 10–20 s after thallium. thallium flux rate (normalised fluorescence) at 10 µM. 46% of 3,700 active. AID 1716;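 active means thallium flux rate significantly above the same plate's solvent-only control wells, beyond their mean plus 3 SD; inconclusive means the two replicate wells gave conflicting results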
# KCC2 retest ouab – KCC2 (human) modulation, ouabain retest | shares compounds with KCC2 mod | HEK293-KCC2, thallium flux FluoZin2 fluorescence; bidirectional: low = inhibitor, high = activator | raw Tl+ flux slope (below DMSO = inhibition, above = activation) at 10 µM | 48% of 3,700 active;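 active means thallium flux slope beyond 3 SD from same-plate DMSO control mean in most replicates, usually higher, sometimes lower; inconclusive means repeat tests gave conflicting results; inactive means no significant difference from controls in most replicates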;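 further: slope of initial-normalized fluorescence between seconds 10 and 20 after thallium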
# HEK293 Tl flux2 – counter-screen for KCC2 modulators: effect in parental HEK293 cells; thallium flux FluoZin-2 fluorescence slope; AID 1718; 33% of 3,700 active; shares compounds with KCC2 mod; thallium flux slope at 10 µM;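 active means thallium flux slope above the same plate's solvent-control mean plus 3 SD in both duplicate wells; inconclusive means duplicate wells that disagreed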;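 further: run without ouabain in cells lacking the KCC2 cotransporter; slope of fluorescence scaled to its starting value between 10 and 20 s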
# Starred values were filed as active, the others as inactive; ? = inconclusive; / = no result given. Sampled rows, rich in hits. Any-hit rate of the full collection: about 3.3%.
SMILES,KCC2 mod,ROMK mod,PMI activator,ABCB1 inh,ABCG2 block,PMI act hi M6P,KCC2 sec1,KCC2 bumet counter,KCC2 secondary2,HEK counter1,KCC2 retest ouab,HEK293 Tl flux2
Cc1cc(Nc2cccc(F)c2)nc(NCc2ccccc2)n1,0.14,/,0.8,0,0,0.9,/,/,/,/,/,/
CCC1Oc2ccc(C)cc2N(CC(=O)NCCN2C(C)CCCC2C)C1=O (configuration not stated),0.16,-0.068,0.9,-3,-4,1,/,/,/,/,/,/
O=C(NCCN=C1NS(=O)(=O)c2ccccc21)c1ccncc1,7*,-0.041,0.9,0,2,0.9,0.011,0.0058,0.032,?,0.022,0.01
CCOc1ccccc1-n1c(SCC(=O)NC(C)CC)nnc1-c1ccoc1C (configuration not stated),-1,/,1,2,1,1,/,/,/,/,/,/
CC(C)S(=O)(=O)CC(=O)c1ccc(Cl)cc1,-0.32,-0.028,1.1,2,16,1,/,/,/,/,/,/
CC1=Nc2ccccc2N=C(NC(=O)c2ccccc2)C1c1ccccc1 (configuration not stated),-0.42,0.38,0.8,2,14,0.8,/,/,/,/,/,/
CCc1nnc(NS(=O)(=O)c2ccc(N/C=C\C(=O)c3cccc4ccccc34)cc2)s1,-2.3,0.87,0.9,0,2,0.9,/,/,/,/,/,/
Cc1cc(Br)ccc1OCCCCN1CCC(C)CC1,0.83,-1.2,1,0,6,1.1,/,/,/,/,/,/
O=C(Cc1cccs1)N1CCCC(c2nc3c(nnn3Cc3ccccc3Cl)c(=O)[nH]2)C1 (configuration not stated),-3.7*,-2.7,0.9,1,4,1,0.0067,0.0055,0.031,0.0064,0.017*,0.011
CC(=O)N1CCCc2cc(S(=O)(=O)CCC(=O)N3CCN(c4cccc(C)c4)C(C)C3)ccc21 (configuration not stated),-3.6*,/,0.9,-1,-3,0.8,0.0076,0.0049,0.026,0.0073,0.018,0.01
CCc1nnc(NC(=O)c2ccc(OC)cc2)s1,1.3,1,1,2,12,0.9,/,/,/,/,/,/
CCOc1ncccc1C(=O)OCCN1C(=O)c2ccccc2C1=O,5.8*,/,1.1,1,2,1.1,0.0087,0.0057,0.034,0.0085,0.02,0.012
CC(C)CC(c1nnnn1C1CCCC1)N1CCC(C(N)=O)CC1 (configuration not stated),2.7*,1.4,1.1,0,0,1.1,0.006,0.0044,0.028,0.0079,0.019,0.0095
O=C(O)c1ccccc1-c1ccccc1C(=O)Nc1cccc(-c2nc3ccccc3o2)c1,-5.8*,-0.00074,1,0,0,1.1,0.0064,0.0057*,0.026*,?,0.013*,?
C/C(=N\NC(=S)NC1CCCCC1)c1c(F)cccc1F,22*,/,1.1,0,29,0.9,0.014*,0.066*,0.028,0.021*,0.046*,0.011*
Cc1cc(OCc2nc3ccccc3s2)ccc1N,-0.9,-0.57,/,/,/,/,/,/,/,/,/,/
COc1ccc2[nH]c(=O)c(CN(Cc3ccccc3OC)Cc3nnnn3CC3CCCO3)cc2c1 (configuration not stated),8.6*,/,1.1,1,4,1,0.0098,0.0051,0.031,0.0073,0.029,0.01
COC(=O)C1C(=O)C2=C(CC1C)NC(C)=C(C(=O)OC(C)C)C2c1ccc(C)o1 (configuration not stated),/,-0.076,1,0,0,1,0.0092,0.0054,0.029,0.0071,0.02,0.0092
COc1ccc(OC)c(CC(NC(C)=O)C(=O)NC2CCN(c3c(Cc4ccccc4)c(C)nc4ncnn34)CC2)c1 (configuration not stated),-2.9,0.0058,0.9,0,-1,1,/,/,/,/,/,/
CCOC(=O)N1CCN(C(=O)c2ccc3c(=O)n(Cc4ccc(Cl)cc4)c(=S)[nH]c3c2)CC1,/,1.9,0.9,-1,37,1,0.0063,0.015*,0.032,0.013*,?,0.016*
COc1ccc(NC2=NC(=S)N(c3cccc(C)c3)C23CCCCC3)cc1,7.3*,/,1,1,3,1,0.011,0.016*,0.034,0.011*,?,0.011
CN1CCN(CC(=O)Nc2nc(-c3ccccc3)cs2)CC1,/,-0.34,1,1,1,1,0.0082,0.0087*,0.032,0.0088,0.021,0.011
CCOC(=O)/C(C#N)=C/c1cc2ccc(C)cc2nc1Cl,1,-0.17,0.8,1,3,0.8,/,/,/,/,/,/
Cc1ccc(C(=O)CN(C(=O)c2ccc(Cl)c(Cl)c2)N2C(=O)C3C4C=CC(C4)C3C2=O)cc1 (configuration not stated),/,/,0.7,3,10,0.8,/,/,/,/,/,/
Cc1ccc(CNC(=O)CCNC(=O)c2ccco2)cc1,0.053,/,1.1,2,6,1.1,/,/,/,/,/,/
SMILES,KCC2 mod,ROMK mod,PMI activator,ABCB1 inh,ABCG2 block,PMI act hi M6P,KCC2 sec1,KCC2 bumet counter,KCC2 secondary2,HEK counter1,KCC2 retest ouab,HEK293 Tl flux2
CC(C)Cc1csc(NC(=O)c2ccccc2Cl)c1C(=O)O,-0.12,/,1.1,0,0,1.1,/,/,/,/,/,/
COCc1cc(C)nc(SCC(=O)Nc2ccc(C)c(C)c2)c1C#N,-0.6,0.67,0.9,1,8,0.9,/,/,/,/,/,/
CC(C)CN1C=C2C(=O)C(C)(OC(=O)CCc3ccccc3)C(=O)C=C2C=C1c1ccc(C#N)cc1 (configuration not stated),3.1*,/,/,/,/,/,0.01,0.0064,0.036,0.0076,0.023,?
O=C(COC(=O)c1cccc(Br)c1)NCCC1=CCCCC1,0.24,-0.38,1,1,5,0.9,/,/,/,/,/,/
Cc1ccc2[nH]c(=O)c(CN(CCc3ccccc3)Cc3nnnn3CC3CCCO3)cc2c1 (configuration not stated),-4.3*,-2,1.5,3,49,1.7,?,0.0053,?,0.0072,0.017,0.011
O=C1NC2(CCCCC2)C(=O)N1Cc1ccc([N+](=O)[O-])cc1,-0.024,/,0.9,1,17,0.9,/,/,/,/,/,/
O=C(O)c1cccc(Nc2nc(Nc3ccccc3)nc(N3CCCC3)n2)c1,-3*,/,1.3,0,1,1.3,0.0084,0.0057,0.029,?,0.029*,?

# Bioassay records (PubChem BioAssay)
